# Yeast life ext: extends the lifespan of yeast. S. cerevisiae growth with nicotinamide, OD615; deaD strain in restrictive glucose medium. inhibition of the nicotinamide effect, % at 10 µM. actives 0.68% (n = 130,000);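 active means inhibition above a set limit, placed 3 SD over the median of all compounds, cut at about 26% in these data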;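 further: 0% = nicotinamide-treated wells and 100% = cells grown without nicotinamide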
#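 assay system = DeaD-strain S. cerevisiae | buffer or medium = restrictive glucose medium | reagent = 1.5 mM nicotinamide | compound = 10 µM single point, 0.25% DMSO | incubation = 48 h compound exposure at 30 °C, humidified | signal = OD615 measurement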
# Yeast growth inh: chemicals that inhibit yeast BB579 growth in restrictive medium (lifespan-shortening candidates) | inhibition, % at 10 µM | S. cerevisiae BB579 growth, OD615, 48 h | actives 0.51% (n = 140,000) | AID 804;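 active means inhibition above a set limit, 3 SD over the mean compound inhibition, cut at about 44% in these data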
#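 Test system: S. cerevisiae DeaD strain BB579 yeast; Medium: restrictive CSMM-D medium; Compound: one dose, 10 µM compound with 0.25% DMSO; Incubation: 4 h cell preincubation, 48 h compound exposure, 30 °C humidified; Signal: OD at 615 nm; Benchmarks: amphotericin B at 10 µg/mL as positive control.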
# Measles CPE: protection of cells from measles virus; Measles virus-infected cells, CPE protection, absorbance; protection (pct of control), % at 4 µM; actives 1.5% (n = 140,000); AID 841; in the data active means protection mostly above about 24%, no sharp cut-off; inactive means mostly below about 26%
# Efa HMGR inh: E. faecalis class II HMG-CoA reductase inhibition; actives 0.41% (n = 190,000); purified E. faecalis HMGR, NADPH absorbance 340 nm kinetic; inhibition, % at 10 µM;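 active means inhibition above a set limit, the median over all tested compounds plus 3 SD, cut at about 9.5% in these data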;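 further: enzyme runs in reverse so mevalonate oxidation gives rising NADPH absorbance; 0% = complete reaction with DMSO and 100% = background rate lacking mevalonate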
# Rad51 HR inh: blocks human Rad51 in homologous recombination; hRad51 DNA strand exchange, fluorescence dequenching; inhibition, % at 10 µM; actives 0.085% (n = 200,000); AID 1385;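 active means inhibition above 40% at the single screening dose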;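 further: 0% = DMSO control wells and 100% = blanks with heterologous ssDNA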
# Target sequence (Q06609 whole entry, looked up): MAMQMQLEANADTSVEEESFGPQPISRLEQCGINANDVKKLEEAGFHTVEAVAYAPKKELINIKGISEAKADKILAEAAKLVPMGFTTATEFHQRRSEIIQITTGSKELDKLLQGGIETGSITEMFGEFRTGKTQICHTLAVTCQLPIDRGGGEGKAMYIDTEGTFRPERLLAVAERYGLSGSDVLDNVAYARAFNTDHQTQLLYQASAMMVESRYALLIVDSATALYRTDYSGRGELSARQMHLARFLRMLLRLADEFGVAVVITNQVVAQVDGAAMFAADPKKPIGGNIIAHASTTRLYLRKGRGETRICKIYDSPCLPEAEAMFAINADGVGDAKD
#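 System: hRad51 filaments on single-stranded DNA; reagent: Fluorescein- and BHQ1-tagged 47-mer duplex; compound dosing: one concentration, 10 µM final; timing: filaments 15 min 37 °C, then compound 30 min; measured by: fluorescein emission 520 nm, excitation 485 nm; benchmarks: per-plate controls and blanks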
# Arbovirus inh: antivirals against arbovirus infection; actives 0.37% (n = 200,000); arbovirus infection cell-based antiviral screen; AID 1251; inhibition, % at 10 µM; in the data active means inhibition above about 30%
# * marks the source's active call; other numbers are inactive results; x = no result given. In the library only some 2.4% were active in any assay of this set; here they are far more common.
SMILES,Yeast life ext,Yeast growth inh,Measles CPE,Efa HMGR inh,Rad51 HR inh,Arbovirus inh
COC(=O)c1sc2ccccc2c1-n1cccc1C(=O)C(=O)Nc1ccc(C)cc1,37.7*,-53.9,4.0,0.1,12.8,-5.4
C=C1C(=O)C=C2CN(C(=O)c3ccccc3)[C@@](Cc3ccc(F)cc3)(C(=O)OC)[C@@H]12,42.8*,-15.0,0.1,-6.0,-5.0,-37.5
O=C(c1cc(-c2ccccc2O)on1)N1CCc2ccccc2C1,-8.2,-64.3,7.5,0.1,-3.6,33.5*
C=CCn1c(COc2ccc(Cl)cc2)nnc1SCC(=O)c1c(N)n(C)c(=O)n(C)c1=O,x,x,x,1.4,-0.6,-3.9
NC(=O)CC[C@H](NC(=O)c1ccc(F)cc1)C(=O)OCC(=O)Nc1ccc(N2CCOCC2)cc1,2.1,-14.0,7.0,0.4,2.3,8.7
Cc1cccc(NC(=O)COn2nnc3ccc(S(C)(=O)=O)cc32)c1,x,x,x,2.4,7.2,2.2
CC(C)(CO)NCc1ccc(Br)cc1,x,x,x,-6.7,43.5*,0.1
Cn1c(=O)oc2cc(S(=O)(=O)Nc3cccc(F)c3)ccc21,-1.2,-44.4,25.1,-4.5,-1.5,3.1
CCc1cc2c3c(c1)C(C)CC(C)(C)N3C(=O)C2=O (configuration not stated),27.7*,-24.8,3.4,-4.7,x,-35.5
O=C(NC1CCCCC1)c1ccc(CNc2ccccc2)o1,-5.3,-71.3,35.7*,-1.2,4.5,-8.6
Oc1c(CN2CCCCC2)cc(Br)c2cccnc12,-19.7,98.5*,3.5,4.3,-7.3,-34.8
CC(C)(C)c1n[nH]c2c1CCCC2,28.0*,-40.6,5.1,-0.5,7.2,3.8
CCOC(=O)c1cccc(Nc2nc(-c3cccnc3)nc3ccccc23)c1,-15.2,-17.9,28.7*,0.9,x,-5.6
CCN(CC)S(=O)(=O)c1cccc(C(=O)N2CC(O)CC2C(=O)OC)c1 (configuration not stated),-2.6,-25.3,12.7,0.5,-1.3,-5.5
O=c1c2c(nc3nc(NCc4ccccc4Cl)[nH]n13)CCC2,x,x,x,4.8,-2.3,25.4
CCCn1c(N)c(C(c2ccc(C(=O)OC)cc2)N2CCN(c3ccccc3)CC2)c(=O)[nH]c1=O (configuration not stated),-14.0,2.4,42.1*,0.2,-3.5,-4.5
CCC(C)NC(=O)CS(=O)Cc1nc(-c2ccccc2C)oc1C (configuration not stated),-0.5,47.1*,12.8,-1.7,x,1.9
Fc1ccccc1NC(=S)N(CCN1CCCCC1)Cc1ccco1,x,x,x,1.5,-47.1,2.7
O=S(=O)(c1ccc(OCC2CO2)cc1)c1ccc(OCC2CO2)cc1 (configuration not stated),x,x,x,-0.8,11.7,-19.6
Cc1ccc(O)c(CCc2ccc(O)cc2)n1,x,x,x,-5.7,8.7,2.5
COc1ccc(C(=O)C(OC(=O)CNC(=O)c2ccco2)c2ccccc2)cc1 (configuration not stated),-23.9,-27.1,53.1*,x,-6.3,5.7
CCCNS(=O)(=O)c1ccc(OCC(=O)OC)cc1,-1.4,-0.4,39.1*,-3.2,-3.2,13.1
Nc1nc(-c2ccc(-c3ccccc3)cc2)cs1,x,x,x,-1.3,-2.5,-10.8
COc1ccc(S(=O)(=O)N2CCNC(=O)C2)cc1Br,x,x,x,1.7,-1.3,-3.0
Cc1cccc(C(=O)O/N=C2/CC3CCC2(C)C3(C)C)c1 (configuration not stated),x,-32.3,1.8,11.1*,-2.8,-1.4
SMILES,Yeast life ext,Yeast growth inh,Measles CPE,Efa HMGR inh,Rad51 HR inh,Arbovirus inh
COc1ccc(C2C=C(c3ccc(C)cc3)Nc3ncnn32)cc1 (configuration not stated),13.6,22.9,15.2,-2.2,x,86.3*
Cc1ccc2nc(-c3ccc(NC(=O)CSc4ccccc4)cc3)[nH]c2c1,75.9*,-22.4,9.4,2.8,-6.0,-13.4
COC(=O)c1cn(C(=O)OC)c2ccccc12,-19.0,-4.5,49.1*,-5.2,3.6,-4.7
Cc1cc(/C=C2/NC(=O)N(c3ccccc3)C2=O)c(C)n1C(C)C,0.2,-19.3,55.0*,-0.8,-0.7,21.8
C=CCn1c(SCC(=O)N2CCOCC2)nc2sc3c(c2c1=O)CCCC3,-9.9,-50.2,8.1,-2.3,6.6,-8.9
CC(C)NC(=O)CSc1nc2ccccc2n1CC(=O)N(C(C)C)C(C)C,x,x,x,23.4*,8.3,13.3
CCN(C(=O)CN1CCN(S(=O)(=O)c2cc(Cl)ccc2Cl)CC1)c1c(N)n(Cc2ccccc2)c(=O)[nH]c1=O,-5.3,-20.4,30.4*,2.0,-4.4,3.0
NS(=O)(=O)c1ccc(Oc2ccc(S(N)(=O)=O)cc2)cc1,x,x,x,-3.3,-4.5,10.3
CCCC(CCC)C(=O)Nc1cccc(C(=O)O)c1,-5.7,-13.5,12.2,-1.5,x,3.0
O=C(COC(=O)CCC(=O)c1cccs1)NCc1ccccc1,x,x,x,1.5,-14.6,-1.7
CN(c1ccc(O)cc1)c1nc(-c2ccccc2)cs1,-12.0,81.5*,13.2,-1.6,-4.0,-34.2
CCOC(=O)C1(Cc2ccccc2)CCCN(C2CCCC2)C1 (configuration not stated),x,x,x,-3.1,-1.2,-1.7
CC(CCc1ccccc1)NCC#N (configuration not stated),x,x,x,x,4.9,x
COc1ccc(N(C(=O)CNC(=O)c2cccs2)C(C(=O)NC2CCCC2)c2cccnc2)cc1 (configuration not stated),x,x,x,1.1,1.0,-1.0
O=C(Nc1cccc(C(F)(F)F)c1)c1cccc(NS(=O)(=O)c2ccc(Br)c(C(=O)O)c2)c1,x,x,x,10.0*,5.7,8.9
CC(NCc1ccc(N(C)C)cc1)C1CC2CCC1C2 (configuration not stated),47.2*,-7.1,7.2,-4.2,0.0,15.7
COc1cc(NC2c3ccccc3C(=O)N2c2ccc(C)cn2)cc(OC)c1OC (configuration not stated),26.6*,-37.8,20.3,2.8,-6.7,-6.4
Cc1ccc(S(=O)(=O)N2CCCCC2)cc1NC(=O)c1ccc2c(=O)n3c(nc2c1)CCCCC3,5.4,-19.4,6.7,-0.2,12.7,-7.5
N#Cc1c(-c2ccccc2)c(-c2ccccc2)nn(CC(=O)NNC(=O)Nc2ccccc2)c1=O,62.4*,-10.1,7.0,-1.3,x,-16.8
O=C(NC(=S)Nc1ncc(Br)cc1Br)c1cncc(Br)c1,-14.1,2.2,39.8*,-0.8,4.5,3.5
COc1ccc(NC(=O)c2nc(C)n(-c3ccc([N+](=O)[O-])cc3)n2)cc1,x,x,x,-3.3,0.1,5.3
Cc1ccc(S(=O)(=O)/N=C2/NC(=O)/C(=C/c3cccnc3)S2)cc1,-4.6,-61.0,5.5,-6.0,-7.2,0.8
